Source: ChEMBL document CHEMBL2202989, “New adamantane phenylalkylamines with σ-receptor binding affinity and anticancer activity, associated with putative antagonism of neuropathic pain” (J Med Chem, 2012)

Key:
[1] = test system: IGROV-1; test: Induction of apoptosis in human IGROV1 cells assessed as total apoptotic death at 50 uM using annexin V/7-AAD by FACS analysis (reference value: 13 %); assay type: functional
How it was run: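 Cells plated 24 h before treatment, then exposed 24 h to 0.5, 5, 15 or 50 μM compound (final DMSO 0.5%); vehicle controls included. Cells scraped and stained with annexin V-FITC and 7-AAD for 15 min on ice in the dark. Flow cytometry with 488 nm excitation, 10,000 gated cells. Early apoptosis was annexin V+/7-AAD−, late was annexin V+/7-AAD+.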

[2] = test system: IGROV-1; test: Induction of apoptosis in human IGROV1 cells assessed as cleaved caspase3 containing cells at 5 uM by antibody-based FACS analysis (reference value: 3.9 %); assay type: functional
[3] = test system: PC-3; test: Induction of apoptosis in human PC3 cells assessed as late apoptosis at 50 uM using annexin V/7-AAD by FACS analysis (reference value: 3 %); assay type: functional
[4] = test system: IGROV-1; test: Induction of apoptosis in human IGROV1 cells assessed as early apoptosis at 15 uM using annexin V/7-AAD by FACS analysis (reference value: 9 %); assay type: functional
[5] = test system: IGROV-1; test: Cell cycle arrest in human IGROV1 cells assessed as accumulation at sub G1 phase at 15 uM after 24 hrs using propidium iodide staining by FACS analysis (reference value: 4 %); assay type: functional
[6] = Displacement of [3H]batrachotoxin benzoate from Na+ channel after 60 mins by liquid scintillation counting
How it was run: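 Na+ channel site 2 binding: vesicle preparation (150−500 μg protein) incubated 60 min with 20−25 nM [3H]BTX-B and 50 μg Leiurius quinquestriatus venom. Buffer was 130 mM choline chloride, 50 mM HEPES/Tris pH 7.4, glucose, MgSO4, KCl, BSA. Filtered on GF/C with cold washes; scintillation counting. Nonspecific binding defined with 250 μM veratridine.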

[7] = test system: Mus musculus; test: Toxicity in CD1 mouse assessed as mortality at 40 to 55 mg/kg, ip for 2 to 3 weeks; assay type: organism-based; set-up: route intraperitoneal; conditions: in vivo
How it was run: (§1)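 CD-1 (male and female) and SCID mice dosed ip at 40−55 mg/kg in 5% Tween 80 for chronic 2−3 week regimens. Deaths and body weight loss compared with vehicle (Tween 80 or Cremophor) and reference-drug groups. Weight loss, neurological, behavioral and dietary changes recorded as toxicity signs.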

[8] = test system: DU-145; test: Antitumor activity against human DU145 cells xenografted in SCID mouse assessed as tumor growth inhibition at 55 mg/kg, ip administered 5 consecutive days in a week for two cycles measured after 2 cycles relative to control; assay type: functional; conditions: DU-145, ip, route intraperitoneal, read-out: TGI
How it was run: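 DU145 xenografts were grown in SCID mice from 10^6-cell inocula, with at least 30 animals in total. Treatment started ip at a mean tumor volume of about 100 mm3. The test agent was given in 5% Tween 80; paclitaxel was dissolved in Cremophor and diluted in saline. Caliper volumes were taken twice weekly and %ΔT/ΔC calculated; two-tailed t test.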

[9] = test system: BXPC-3; test: Induction of apoptosis in human BxPC3 cells assessed as early apoptosis at 50 uM using annexin V/7-AAD by FACS analysis (reference value: 9 %); assay type: functional
[10] = test system: BXPC-3; test: Induction of apoptosis in human BxPC3 cells assessed as late apoptosis at 15 uM using annexin V/7-AAD by FACS analysis (reference value: 9 %); assay type: functional
[11] = test system: IGROV-1; test: Induction of apoptosis in human IGROV1 cells assessed as late apoptosis at 50 uM using annexin V/7-AAD by FACS analysis (reference value: 5 %); assay type: functional
[12] = test system: PC-3; test: Induction of apoptosis in human PC3 cells assessed as cleaved caspase3 containing cells at 0.5 uM by antibody-based FACS analysis (reference value: 3.2 %); assay type: functional
[13] = test system: IGROV-1; test: Cell cycle arrest in human IGROV1 cells assessed as accumulation at G1 phase at 5 uM after 24 hrs using propidium iodide staining by FACS analysis (reference value: 27 %); assay type: functional
How it was run: (§2)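 Cells were plated 24 h before treatment and exposed for 24 h at final 0.5, 5, 15 and 50 μM in 0.5% DMSO, against vehicle-treated controls. Cells were then trypsinised and fixed in cold ethanol for 3 h at 4 °C. They were stained in a mix of RNase (200 μg/mL) and PI (1 mg/mL) for 45 min at room temperature in the dark. Flow cytometry used 488 nm excitation and 10 000 gated cells. Phase percentages were assigned from DNA content.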

[14] = test system: IGROV-1; test: Cell cycle arrest in human IGROV1 cells assessed as accumulation at G2 phase at 50 uM after 24 hrs using propidium iodide staining by FACS analysis (reference value: 19 %); assay type: functional
[15] = test system: OVCAR-5; test: Growth inhibition of human OVCAR5 cells after 48 hrs by SRB assay; assay type: functional; conditions: OVCAR-5, 48 h
How it was run: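 Cells grown in RPMI 1640 with 5% heat-inactivated FCS, 2 mM L-glutamine and antibiotics, 37 °C, 5% CO2. Seeded at 3500–30000 cells/well and left 24 h before dosing. DMSO solutions added at 10-fold dilutions from 100 to 0.01 μM for 48 h. Cells TCA-fixed and SRB-stained, absorbance read at 540 nm; GI50 derived against the time-zero plate.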

[16] = test system: IGROV-1; test: Cell cycle arrest in human IGROV1 cells assessed as accumulation at G1 phase at 0.5 uM after 24 hrs using propidium iodide staining by FACS analysis (reference value: 27 %); assay type: functional; how it was run: as §2
[17] = test system: BXPC-3; test: Cell cycle arrest in human BxPC3 cells assessed as accumulation at G2 phase at 5 uM after 24 hrs using propidium iodide staining by FACS analysis (reference value: 12 %); assay type: functional; how it was run: as §2
[18] = test system: PC-3; test: Cell cycle arrest in human PC3 cells assessed as accumulation at G2 phase at 5 uM after 24 hrs using propidium iodide staining by FACS analysis (reference value: 12 %); assay type: functional
[19] = test system: PC-3; test: Induction of apoptosis in human PC3 cells assessed as early apoptosis at 15 uM using annexin V/7-AAD by FACS analysis (reference value: 5 %); assay type: functional
[20] = test system: PC-3; test: Cell cycle arrest in human PC3 cells assessed as accumulation at S phase at 50 uM after 24 hrs using propidium iodide staining by FACS analysis (reference value: 42 %); assay type: functional
[21] = test system: Mus musculus; test: Toxicity in SCID mouse assessed as mortality at 40 to 55 mg/kg, ip for 2 to 3 weeks; assay type: organism-based; set-up: route intraperitoneal; conditions: in vivo; how it was run: as §1
[22] = test system: BXPC-3; test: Cell cycle arrest in human BxPC3 cells assessed as accumulation at G1 phase at 50 uM after 24 hrs using propidium iodide staining by FACS analysis (reference value: 41 %); assay type: functional; how it was run: as §2
[23] = test system: PC-3; test: Cell cycle arrest in human PC3 cells assessed as accumulation at G2 phase at 15 uM after 24 hrs using propidium iodide staining by FACS analysis (reference value: 12 %); assay type: functional
[24] = test system: PC-3; test: Cell cycle arrest in human PC3 cells assessed as accumulation at S phase at 0.5 uM after 24 hrs using propidium iodide staining by FACS analysis (reference value: 42 %); assay type: functional
[25] = test system: BXPC-3; test: Cell cycle arrest in human BxPC3 cells assessed as accumulation at sub G1 phase at 5 uM after 24 hrs using propidium iodide staining by FACS analysis (reference value: 9 %); assay type: functional; how it was run: as §2

Structure (SMILES): CN1CCN(CCCc2ccc(C(c3ccccc3)C34CC5CC(CC(C5)C3)C4)cc2)CC1 (configuration not stated)
- Activity [1]: 64%
- Activity [2]: 12.6%
- Activity [3]: 9%
- Activity [4]: 37%
- Activity [5]: 12%
- IC50 [6]: > 1 µM
- Activity [7]: Non-toxic
- inhibition in vivo at 55 mg/kg [8]: 71.4%
- Activity [9]: 2%
- Activity [10]: 26%
- Activity [11]: 25%
- Activity [12]: 1.7%
- Activity [13]: 29%
- Activity [14]: 10%
- GI50 [15]: 3.6 µM
- TGI [15]: 6.9 µM
- CC50 ([15]; read-out: LC50 (the source's name)): 0.0102 µM
- Activity [16]: 25%
- Activity [17]: 10%
- Activity [18]: 10%
- Activity [19]: 9%
- Activity [20]: 31%
- Activity [21]: Non-toxic
- Activity [22]: 31%
- Activity [23]: 11%
- Activity [24]: 38%
- Activity [25]: 8%
